Source: ChEMBL document CHEMBL1221364 (Bioorg Med Chem, 2010)

Columns and labels:
[1] = biological target: 5-hydroxytryptamine receptor 7 (Homo sapiens, UniProt P34969); experiment: Binding affinity to 5HT7 receptor
[2] = Displacement of [3H]spiperone from D2 like receptor in pig striatal tissue by topcount scintillation counting; assay type: tissue-based, Sus scrofa, Striatum
In short: (§1)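 Porcine striatal membranes (P2 pellet, washed in 50 mM Tris pH 7.4), 75 µg protein per tube in 50 mM Hepes, 4 mM MgCl2, pH 7.4. Nonspecific binding was defined with 5 µM butaclamol. Incubation was 37 °C for 30 min, then filtration and scintillation counting. Ki was derived by Cheng-Prusoff and D2/D1 Ki compared.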

[3] = biological target: D(3) dopamine receptor (Homo sapiens, UniProt P35462); experiment: Binding affinity to dopamine D3 receptor
D(3) dopamine receptor, sequence (P35462 whole entry): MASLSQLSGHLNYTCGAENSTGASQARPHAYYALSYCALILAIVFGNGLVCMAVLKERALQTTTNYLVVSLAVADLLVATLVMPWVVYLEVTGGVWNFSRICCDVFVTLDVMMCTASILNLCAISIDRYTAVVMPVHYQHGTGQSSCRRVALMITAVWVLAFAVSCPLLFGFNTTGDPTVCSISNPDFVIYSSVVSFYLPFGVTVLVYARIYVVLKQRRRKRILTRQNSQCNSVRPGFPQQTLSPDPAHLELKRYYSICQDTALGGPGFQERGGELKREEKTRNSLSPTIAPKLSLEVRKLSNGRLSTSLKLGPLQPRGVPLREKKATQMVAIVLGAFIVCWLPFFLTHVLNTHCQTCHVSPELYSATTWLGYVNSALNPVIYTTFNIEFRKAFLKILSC

[4] = biological target: T1, Alpha-2A adrenergic receptor (Homo sapiens, UniProt P08913); experiment: Binding affinity to adrenergic alpha2A receptor
T1 sequence (P08913 whole entry): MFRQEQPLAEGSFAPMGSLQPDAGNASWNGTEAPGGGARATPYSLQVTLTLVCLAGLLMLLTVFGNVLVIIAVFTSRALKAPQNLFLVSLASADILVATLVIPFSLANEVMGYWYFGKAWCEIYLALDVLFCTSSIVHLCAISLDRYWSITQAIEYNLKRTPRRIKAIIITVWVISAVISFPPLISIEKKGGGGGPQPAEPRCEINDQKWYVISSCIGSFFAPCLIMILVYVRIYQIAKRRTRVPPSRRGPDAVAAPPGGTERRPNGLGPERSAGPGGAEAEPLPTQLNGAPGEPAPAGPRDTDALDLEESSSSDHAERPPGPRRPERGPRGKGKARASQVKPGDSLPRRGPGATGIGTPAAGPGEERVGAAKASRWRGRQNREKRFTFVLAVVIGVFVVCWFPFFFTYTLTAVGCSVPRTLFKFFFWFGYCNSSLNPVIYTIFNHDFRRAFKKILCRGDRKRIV

[5] = biological target: T2, 5-hydroxytryptamine receptor 3A (Homo sapiens, UniProt P46098); experiment: Binding affinity to 5HT3 receptor
T2 sequence (P46098 whole entry): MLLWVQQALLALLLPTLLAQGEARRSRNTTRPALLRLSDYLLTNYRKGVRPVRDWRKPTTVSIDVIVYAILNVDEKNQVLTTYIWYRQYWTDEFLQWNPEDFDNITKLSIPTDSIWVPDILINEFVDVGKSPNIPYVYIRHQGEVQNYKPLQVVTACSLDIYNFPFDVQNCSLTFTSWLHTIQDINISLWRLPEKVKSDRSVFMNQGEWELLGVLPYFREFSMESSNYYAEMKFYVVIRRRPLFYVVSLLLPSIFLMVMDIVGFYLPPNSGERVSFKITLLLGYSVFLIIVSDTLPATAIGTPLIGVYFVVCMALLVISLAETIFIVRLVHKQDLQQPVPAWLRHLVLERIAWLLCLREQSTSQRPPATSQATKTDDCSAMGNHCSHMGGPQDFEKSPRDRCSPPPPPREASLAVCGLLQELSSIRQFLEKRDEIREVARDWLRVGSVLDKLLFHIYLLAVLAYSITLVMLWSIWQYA

[6] = biological target: D(1B) dopamine receptor (Homo sapiens, UniProt P21918); experiment: Binding affinity to dopamine D5 receptor
D(1B) dopamine receptor, sequence (P21918 whole entry): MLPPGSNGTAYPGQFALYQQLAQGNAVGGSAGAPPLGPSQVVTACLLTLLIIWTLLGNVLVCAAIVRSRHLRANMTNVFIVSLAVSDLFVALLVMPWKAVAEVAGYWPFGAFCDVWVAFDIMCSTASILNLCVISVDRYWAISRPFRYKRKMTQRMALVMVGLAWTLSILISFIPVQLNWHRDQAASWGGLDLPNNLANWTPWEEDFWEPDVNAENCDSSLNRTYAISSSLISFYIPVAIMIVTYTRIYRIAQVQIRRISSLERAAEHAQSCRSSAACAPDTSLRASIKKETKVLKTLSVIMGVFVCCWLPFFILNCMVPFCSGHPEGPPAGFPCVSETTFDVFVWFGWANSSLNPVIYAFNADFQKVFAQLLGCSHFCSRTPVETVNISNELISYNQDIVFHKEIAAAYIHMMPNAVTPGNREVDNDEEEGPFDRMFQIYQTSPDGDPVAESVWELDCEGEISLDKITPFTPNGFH

[7] = biological target: T3, Alpha-1A adrenergic receptor (Homo sapiens, UniProt P35348); experiment: Binding affinity to adrenergic alpha1A receptor
T3 sequence (P35348 whole entry): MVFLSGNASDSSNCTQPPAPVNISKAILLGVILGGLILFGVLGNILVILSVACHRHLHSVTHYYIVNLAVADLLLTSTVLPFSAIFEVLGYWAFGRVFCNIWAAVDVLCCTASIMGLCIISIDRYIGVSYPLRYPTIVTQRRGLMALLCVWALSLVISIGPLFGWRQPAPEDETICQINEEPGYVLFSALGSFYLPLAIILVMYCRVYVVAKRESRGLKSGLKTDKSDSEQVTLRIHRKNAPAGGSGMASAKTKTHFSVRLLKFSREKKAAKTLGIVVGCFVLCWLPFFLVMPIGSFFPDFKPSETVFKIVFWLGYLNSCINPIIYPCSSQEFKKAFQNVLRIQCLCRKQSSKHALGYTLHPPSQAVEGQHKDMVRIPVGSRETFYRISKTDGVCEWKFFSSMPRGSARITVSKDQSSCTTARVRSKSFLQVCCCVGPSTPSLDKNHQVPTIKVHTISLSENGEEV

[8] = biological target: T4, D(4) dopamine receptor (Homo sapiens, UniProt P21917); experiment: Binding affinity to dopamine D4 receptor
T4 sequence (P21917 whole entry): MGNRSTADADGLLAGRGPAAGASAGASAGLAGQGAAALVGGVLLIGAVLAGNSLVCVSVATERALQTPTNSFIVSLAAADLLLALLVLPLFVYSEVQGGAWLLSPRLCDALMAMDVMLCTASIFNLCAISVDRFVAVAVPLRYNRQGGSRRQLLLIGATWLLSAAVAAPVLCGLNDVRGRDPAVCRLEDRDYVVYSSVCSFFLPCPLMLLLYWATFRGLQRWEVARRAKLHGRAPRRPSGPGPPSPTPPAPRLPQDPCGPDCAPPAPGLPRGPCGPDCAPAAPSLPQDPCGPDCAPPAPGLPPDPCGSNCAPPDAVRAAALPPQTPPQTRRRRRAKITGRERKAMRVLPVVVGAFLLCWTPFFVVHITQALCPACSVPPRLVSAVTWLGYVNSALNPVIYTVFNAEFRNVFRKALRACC

[9] = biological target: T5, Alpha-2C adrenergic receptor (Homo sapiens, UniProt P18825); experiment: Binding affinity to adrenergic Alpha-2C receptor
T5 sequence (P18825 whole entry): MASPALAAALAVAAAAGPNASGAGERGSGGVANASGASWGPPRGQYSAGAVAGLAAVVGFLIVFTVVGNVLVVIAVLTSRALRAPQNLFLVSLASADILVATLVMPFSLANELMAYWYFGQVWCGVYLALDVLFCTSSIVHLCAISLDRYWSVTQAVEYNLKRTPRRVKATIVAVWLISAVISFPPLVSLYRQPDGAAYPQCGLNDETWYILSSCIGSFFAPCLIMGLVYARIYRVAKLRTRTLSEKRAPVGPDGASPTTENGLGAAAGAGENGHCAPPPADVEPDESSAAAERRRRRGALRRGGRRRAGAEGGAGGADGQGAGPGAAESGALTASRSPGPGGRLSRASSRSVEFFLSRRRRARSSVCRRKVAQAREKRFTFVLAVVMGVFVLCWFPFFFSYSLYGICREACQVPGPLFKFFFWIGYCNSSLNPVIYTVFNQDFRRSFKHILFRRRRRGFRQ

[10] = biological target: T6, Alpha-2B adrenergic receptor (Homo sapiens, UniProt P18089); experiment: Binding affinity to adrenergic alpha2B receptor
T6 sequence (P18089 whole entry): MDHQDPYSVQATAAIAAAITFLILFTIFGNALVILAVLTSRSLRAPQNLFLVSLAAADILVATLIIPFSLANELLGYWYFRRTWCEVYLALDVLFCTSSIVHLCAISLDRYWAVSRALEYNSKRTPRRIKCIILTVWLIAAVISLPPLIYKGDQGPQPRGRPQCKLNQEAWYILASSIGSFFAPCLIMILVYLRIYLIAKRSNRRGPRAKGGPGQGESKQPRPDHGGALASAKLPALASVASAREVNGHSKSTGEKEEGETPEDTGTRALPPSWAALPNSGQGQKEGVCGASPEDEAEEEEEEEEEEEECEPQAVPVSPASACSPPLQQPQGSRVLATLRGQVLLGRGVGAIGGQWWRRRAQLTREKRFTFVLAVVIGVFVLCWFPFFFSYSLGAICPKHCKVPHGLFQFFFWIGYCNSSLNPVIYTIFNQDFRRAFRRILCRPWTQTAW

[11] = Displacement of [3H]SCH23390 from D1 like receptor in pig striatal tissue by topcount scintillation counting; assay type: tissue-based, Sus scrofa, Striatum; in short: as §1
[12] = biological target: T7, D(1A) dopamine receptor (Homo sapiens, UniProt P21728); experiment: Agonist activity at human D1 receptor assessed as cAMP accumulation; assay type: functional
T7 sequence (P21728 whole entry): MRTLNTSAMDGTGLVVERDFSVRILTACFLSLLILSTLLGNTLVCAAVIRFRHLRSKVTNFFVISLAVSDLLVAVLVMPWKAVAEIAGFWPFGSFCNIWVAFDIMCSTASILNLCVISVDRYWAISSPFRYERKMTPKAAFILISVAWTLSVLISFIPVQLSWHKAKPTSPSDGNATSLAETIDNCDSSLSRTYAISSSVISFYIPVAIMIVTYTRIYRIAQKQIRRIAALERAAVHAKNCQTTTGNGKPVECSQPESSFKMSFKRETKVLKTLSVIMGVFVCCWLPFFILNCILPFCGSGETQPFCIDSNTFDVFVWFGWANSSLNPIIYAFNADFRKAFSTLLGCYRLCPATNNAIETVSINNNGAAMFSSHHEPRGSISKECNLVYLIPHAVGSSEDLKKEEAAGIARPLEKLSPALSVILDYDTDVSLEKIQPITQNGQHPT

[13] = biological target: T7, D(1A) dopamine receptor; experiment: Binding affinity to dopamine D1 receptor
[14] = biological target: Kappa-type opioid receptor (Homo sapiens, UniProt P41145); experiment: Binding affinity to […] opioid receptor
Kappa-type opioid receptor, sequence (P41145 whole entry): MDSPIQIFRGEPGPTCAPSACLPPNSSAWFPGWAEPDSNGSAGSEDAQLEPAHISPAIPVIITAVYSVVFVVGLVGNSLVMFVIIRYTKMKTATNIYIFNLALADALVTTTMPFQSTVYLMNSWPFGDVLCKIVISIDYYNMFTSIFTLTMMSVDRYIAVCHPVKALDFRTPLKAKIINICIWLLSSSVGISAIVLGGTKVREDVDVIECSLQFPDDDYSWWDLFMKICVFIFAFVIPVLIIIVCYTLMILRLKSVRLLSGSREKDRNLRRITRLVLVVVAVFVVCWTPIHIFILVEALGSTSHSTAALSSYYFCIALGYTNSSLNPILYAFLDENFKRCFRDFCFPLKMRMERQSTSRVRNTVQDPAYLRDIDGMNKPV

[15] = species: Sus scrofa; experiment: Selectivity ratio of Ki for pig D2-like receptor to Ki for pig D1-like receptor
In short: as §1, with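 “7.4. D1-like sites were labelled with 1 nM [3H]SCH-23390. D2-like sites were labelled with 0.15 nM [3H]spiperone plus 50 nM ketanserin.” for “7.4.”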

5-hydroxytryptamine receptor 7, sequence (P34969 whole entry): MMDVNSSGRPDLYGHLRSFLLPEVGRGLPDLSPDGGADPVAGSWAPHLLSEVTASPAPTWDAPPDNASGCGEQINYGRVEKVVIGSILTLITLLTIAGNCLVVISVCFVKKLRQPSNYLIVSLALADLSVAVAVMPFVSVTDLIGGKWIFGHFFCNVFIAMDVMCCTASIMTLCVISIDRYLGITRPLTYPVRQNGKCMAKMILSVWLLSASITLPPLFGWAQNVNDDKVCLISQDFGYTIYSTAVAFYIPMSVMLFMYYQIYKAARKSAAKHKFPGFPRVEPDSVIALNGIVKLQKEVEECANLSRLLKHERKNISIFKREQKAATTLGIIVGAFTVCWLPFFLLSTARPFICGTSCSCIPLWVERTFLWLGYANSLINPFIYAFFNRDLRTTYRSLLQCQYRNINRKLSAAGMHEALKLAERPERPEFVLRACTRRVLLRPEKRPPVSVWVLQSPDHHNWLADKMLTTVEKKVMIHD

Row | SMILES | Ki [1] [nM] | Ki [2] [nM] | Ki [3] [nM] | Ki [4] [nM] | Ki [5] [nM] | Ki [6] [nM] | Ki [7] [nM] | Ki [8] [nM] | Ki [9] [nM] | Ki [10] [nM] | Ki [11] [nM] | EC50 [12] [nM] | Ki [13] [nM] | Ki [14] [nM] | Selectivity Index [15]
1 | Oc1ccc2c(c1O)C[C@@H](c1ccccc1)[C@@H]1CCNC[C@@H]21 | 220 | 440 | 130 | 3.5 | 870 | 2.8 | 340 | 2650 | 1.1 | 6.4 | 6 | 0.64 | 18 | 820 | 
2 | Oc1ccc2c(c1O)CC[C@@H]1CCNC[C@@H]21 (relative stereo) |  | 670 |  |  |  |  |  |  |  |  | 850 |  |  |  | 0.8
3 | Oc1ccc2c(c1O)CC[C@@H]1CCNC[C@H]21 (relative stereo) |  | 2800 |  |  |  |  |  |  |  |  | 6800 |  |  |  | 0.4
4 | CN1CCc2cc(Cl)c(O)cc2[C@@H](c2ccccc2)C1 [SCH-23390] |  |  |  |  |  |  |  |  |  |  | 0.79 |  |  |  | 
